The text below walks through data of ChEMBL document CHEMBL2385029, “Cytotoxic activities of substituted 3-(3,4,5-trimethoxybenzylidene)-1,3-dihydroindol-2-ones and studies on their mechanisms of action” (Eur J Med Chem, 2013).

Activity calls are given as the source filed them. No cut-off for these calls is given here. Bounds are passed on as bounds.

What is called inhibition is the change of the read-out against control, counted positive when it falls. A word on the IC50: it is the concentration at which inhibition is half-maximal. A lower IC50 goes with greater potency in that assay. What is called GI50 is the concentration that inhibits growth by half. Usually TGI stands for the concentration giving total growth inhibition. Higher therefore signals lower sensitivity of the cells. By LC50 is commonly meant the concentration lethal to half of the exposed cells or organisms.

The species entered for one assay is Bos taurus. Nature of the assay: Displacement of [3H]colchicine from bovine brain tubulin at 5 uM after 10 mins.
Assay [1] in a line: Inhibition of bovine brain tubulin assembly after 20 mins.
A short description of assay [2]: Cytotoxicity against human breast cancer cells after 48 hrs. The format is functional. To be noted: Cancer cell lines. A digest of the protocol:
(§1)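 NCI 60-cell panel, values averaged per subpanel. Compounds were dissolved in DMSO and first screened at a single 10⁻⁵ M dose. Active ones then went to five concentrations at ten-fold dilutions, top 10⁻⁴ M (10⁻³ M for some), with 48 h exposure.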

The next assay relates to B1647. Nature of the assay: Cytotoxicity against human B1647 cells at 5 to 10 uM after 24 hrs by MTT assay. The format is functional, cell-based. A digest of the protocol: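 B1647 human AML cells grown in IMDM with 5% human serum (37 °C, 5% CO2); 10⁶ cells per well in 1 mL exposed to 5 or 10 µM compound (DMSO) for 24 h. MTT 0.5 mg/mL added for 4 h at 37 °C, formazan dissolved overnight in 10% SDS/0.01 M HCl, A570 read. Four independent experiments.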

The nature of assay [3]: Cytotoxicity against human colon cancer cells after 48 hrs. The format is functional. To be noted: Cancer cell lines. In a few lines: as §1
The nature of assay [4]: Cytotoxicity against human leukemia cells after 48 hrs. The format is functional. The note with it: Leukemia cell; for CC50: read-out: LC50 (the source's name).
Assay [5] in a line: Inhibition of nox4 expression in human B1647 cells at 10 uM after 24 hrs by Western blot analysis relative to control. The format is functional. In a few lines:
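B1647 cells treated 24 h at 10 µM. Lysates (40 µg protein per lane) run on 10% SDS-PAGE and transferred to nitrocellulose. Blots probed with anti-Nox4, with β-tubulin as loading control, and detected by chemiluminescence. Bands quantified by densitometry in arbitrary units relative to control; three independent experiments.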
(In general: A western blot detects proteins with antibodies after separation by electrophoresis.)

Assay [6] addresses T1, NADPH oxidase 4 (Homo sapiens) (UniProt Q9NPH5).
T1 sequence (whole entry): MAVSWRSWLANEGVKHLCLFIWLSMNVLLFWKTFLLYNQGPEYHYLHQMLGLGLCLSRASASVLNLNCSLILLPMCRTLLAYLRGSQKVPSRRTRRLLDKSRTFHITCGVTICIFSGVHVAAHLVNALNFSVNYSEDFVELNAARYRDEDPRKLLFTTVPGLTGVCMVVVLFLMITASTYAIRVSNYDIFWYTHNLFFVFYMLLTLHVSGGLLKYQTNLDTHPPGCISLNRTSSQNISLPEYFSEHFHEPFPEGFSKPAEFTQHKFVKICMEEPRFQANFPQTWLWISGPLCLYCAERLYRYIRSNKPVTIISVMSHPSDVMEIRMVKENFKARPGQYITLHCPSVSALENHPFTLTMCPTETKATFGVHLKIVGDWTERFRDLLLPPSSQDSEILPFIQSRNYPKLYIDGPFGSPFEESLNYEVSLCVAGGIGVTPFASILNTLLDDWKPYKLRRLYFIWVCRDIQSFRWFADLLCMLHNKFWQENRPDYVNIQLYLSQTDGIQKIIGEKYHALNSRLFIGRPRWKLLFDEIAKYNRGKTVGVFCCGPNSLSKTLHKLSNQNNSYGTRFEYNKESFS
Kind of assay: Inhibition of NOX4 in human B1647 cells assessed as reduction of ROS production after 20 mins by DCFH-DA fluorescence assay. The format is cell-based. To be noted: in the assay text read “after 30 mins” for “after 20 mins”. In a few lines: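 B1647 cells given compound (DMSO) at 5 or 10 µM for 30 min, then at 1 × 10⁶/mL washed twice in PBS and loaded with 5 µM DCFH-DA for 20 min at 37 °C. DCF fluorescence read in multiwell plate; four independent experiments.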

Assay [7] can be described thus: Cytotoxicity against human NSCLC cells after 48 hrs. The format is functional. The note with it: for CC50: read-out: LC50 (the source's name). In a few lines: as §1
Assay [8] in a line: Cytotoxicity against human renal cancer cells after 48 hrs. The note with it: Cancer cell lines. The format is functional.
Assay [9] can be described thus: Cytotoxicity against human ovarian cancer cells after 48 hrs. The format is functional. To be noted: Cancer cell lines; for CC50: read-out: LC50 (the source's name). A digest of the protocol:
as §1

Assay [10] can be described thus: Cytotoxicity against human melanoma cells after 48 hrs. The format is functional. To be noted: Melanoma cell; for CC50: read-out: LC50 (the source's name).
The nature of assay [11]: Cytotoxicity against human prostate cancer cells after 48 hrs. The format is functional. To be noted: Cancer cell lines; for CC50: read-out: LC50 (the source's name). In a few lines:
as §1

Assay [12] deals with T1, NADPH oxidase 4 (Homo sapiens). Nature of the assay: Inhibition of NOX4 in human nox2 silenced B1647 cells assessed as reduction of ROS production at 50 nM after 20 mins by DCFH-DA fluorescence assay. The format is cell-based. To be noted: 5 or 10 uM, in the assay text read “at 5 or 10 uM after 30 mins” for “at 50 nM after 20 mins”. In a few lines: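 B1647 cells nucleofected with Nox2 siRNA or scrambled siRNA (final 50 nM), used after 24–48 h. Compound treatment for 30 min, then 5 µM DCFH-DA loading for 20 min at 37 °C and DCF fluorescence read. Scrambled cells served as control.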

Assay [13] is described as follows: Cytotoxicity against human CNS cancer cells after 48 hrs. The format is functional. To be noted: Cancer cell lines. In a few lines:
as §1

In the case of `COc1cc(/N=C2\C(=O)N(Cc3ccccc3)c3ccccc32)cc(OC)c1OC`, the inhibition in the assay listed under Bos taurus was 31%. In [1], this compound showed an IC50 of 3.3 µM.
Take `COc1cc(/C=C2\C(=O)Nc3ccc(Br)cc32)cc(OC)c1OC`: the GI50 in [2] came to 3.2 µM; in assay [3], 6.2 µM; in [4], 2.1 µM; in assay [7] it was 9.5 µM; in assay [8], 14.1 µM; in assay [9], 17 µM. In addition, the GI50 is 10.2 µM in assay [10], 11 µM in assay [11] and 14.8 µM in assay [13]. Moreover, the TGI worked out at 45.7 µM in [2]; 77.6 µM in assay [7]; 75.9 µM in assay [8]; 69.2 µM in assay [9]; 56.2 µM in [13]. For the same compound, the result with B1647 was Active. Moreover, in assay [5], the “fold change (FC)” value is 0.86. In assay [6], the inhibition entry was “Dose-dependent effect”. In addition, in assay [1], the half-inhibitory concentration (IC50) is above 20 µM. In addition, in [12], the inhibition result was “Active”.
Consider `c1ccc2c(c1)[I+]c1ccccc1-2` [DIPHENYLENEIODONIUM], for which, in assay [5], the “fold change (FC)” value amounted to 0.73.
Compound `COc1ccc2c(c1)/C(=C\c1cc(OC)c(OC)c(OC)c1)C(=O)N2` displayed an inhibition in the assay filed under Bos taurus of 35%. The IC50 in [1] was 6.1 µM.
As to `COc1cc(/C=C2\C(=O)N(Cc3ccc(Cl)cc3)c3ccccc32)cc(OC)c1OC`, the GI50 stood at 2.4 µM in [2]; 2.2 µM in assay [3]; 1.5 µM in assay [4]; 3.4 µM in assay [7]; 2.5 µM in [8]; 3.4 µM in assay [9]. Also, the GI50 amounted to 2.9 µM in [10], 2.2 µM in assay [11] and 3.4 µM in assay [13]. In addition, the LC50 amounted to 95.5 µM in assay [2], 14.4 µM in assay [3], 43.6 µM in assay [8] and 46.8 µM in assay [13]. The total growth inhibition concentration (TGI) turned out to be 12.9 µM in assay [2], 14.4 µM in assay [7], 22.9 µM in assay [9] and 15.1 µM in assay [13]. In addition, the outcome in the assay on B1647 was Active. In addition, the CC50 in [4] turned out to be 50.1 µM; in assay [7] it was 56.2 µM; in [9] it was 51.3 µM; in assay [10], 26.9 µM; in [11], 33.1 µM. The compound further gave an IC50 in assay [1] above 20 µM.
For `COc1cc(/C=C2/C(=O)Nc3cc(C)c(O)cc32)cc(OC)c1OC`, the GI50 in assay [2] was 2.5 µM; in [3] it was 4 µM; in assay [4], 1.8 µM; in [7], 5.7 µM; in [8], 7.1 µM; in assay [9] it was 7.1 µM. Besides, the concentration for 50% growth inhibition (GI50) in assay [10] was 3.6 µM; in assay [11] it was 3.9 µM; in [13], 5.2 µM. For the same compound, the median lethal concentration (LC50) in [2] amounted to 74.1 µM; in assay [3], 53.7 µM; in [8] it was 66.1 µM; in assay [13], 85.1 µM. In addition, the concentration for total growth inhibition (TGI) is 14.4 µM in [2]; 18.2 µM in assay [3]; 31.6 µM in assay [7]; 25.1 µM in assay [8]; 37.1 µM in assay [9]; 16.6 µM in [10]. Besides, the results for the total growth inhibition concentration (TGI) in assay [11] and in assay [13] were 30.9 µM and 25.7 µM, respectively. In the assay on B1647, the outcome was Active. For the same compound, the CC50 in assay [4] came to 70.8 µM; in assay [7] it was 79.4 µM; in [9], 87.1 µM; in assay [10] it was 53.7 µM; in [11], 91.2 µM. Also, the “fold change (FC)” value in assay [5] worked out at 0.64. Also, the inhibition entry in assay [6] is “Dose-dependent effect”. In assay [1], the IC50 was above 20 µM. Besides, the inhibition result in assay [12] was “Active”.
